# Glyco luc inh = N-linked glycosylation inhibition; D54 ERlucT glycosylation luciferase reporter, 24 h; percent of 100 nM tunicamycin response; reporter increase, % at 12.5 µM; 0.23% of 360,000 active; AID 588692;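 active = mean luciferase reporter signal, scaled so untreated is 0 and the glycosylation-blocking control 100, at or above a set limit in every replicate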;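 note: luciferase carries N-glycosylation sites so blocking glycosylation raises the light; 0% = median of neutral control wells and 100% = median of 100 nM tunicamycin wells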
# Env fusion inh = HIV envelope-mediated fusion inhibition | HeLa-JRFL Env/CEM21 cell fusion, luciferase | inhibition, % at 12.3 µM | 1.1% of 360,000 active | AID 651610;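 active = mean replicate inhibition score of at least 50 and every replicate individually at or above 50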;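 note: 0% = plate neutral controls and 100% = maraviroc near 300 nM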
# Rtt109 HAT inh = C. albicans Rtt109 histone acetyltransferase inhibition | 0.16% of 330,000 active | Q5AAJ8 | purified Rtt109/Vps75, ThioGlo CoA-SH fluorescence, 4 h | inhibition, % at 34.9 µM;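 active = inhibition of at least 50% in every replicate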
# Target sequence (Q5AAJ8 whole entry, looked up): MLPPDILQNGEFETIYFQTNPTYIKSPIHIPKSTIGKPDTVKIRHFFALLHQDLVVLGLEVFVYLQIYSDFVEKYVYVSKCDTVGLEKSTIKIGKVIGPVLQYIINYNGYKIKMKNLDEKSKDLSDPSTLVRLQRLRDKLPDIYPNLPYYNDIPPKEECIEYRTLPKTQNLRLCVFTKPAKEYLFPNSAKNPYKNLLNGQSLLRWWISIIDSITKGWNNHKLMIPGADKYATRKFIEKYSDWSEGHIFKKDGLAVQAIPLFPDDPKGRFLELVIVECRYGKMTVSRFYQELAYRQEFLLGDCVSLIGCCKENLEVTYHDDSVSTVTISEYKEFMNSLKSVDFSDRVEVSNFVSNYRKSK
# PAX8 inh HTS = lowers PAX8-driven luciferase in RMG-I cells; RMG-I TPO-luciferase reporter, SteadyGlo, 24 h; inhibition, % at 12.6 µM; 1.2% of 360,000 active; AID 652154;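 active = mean replicate inhibition at least 60% with every replicate also reaching 60%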;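 note: luciferase light reporting Pax8 driven TPO promoter activity; plate controls were median of neutral control wells for no effect and mitoxantrone controls for full effect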
# PfHsp90 set2 = inhibits growth of yeast expressing Plasmodium falciparum Hsp90; S. cerevisiae expressing PfHsp90, BacTiter-Glo ATP, 48 h; yeast lacking PDR1 and PDR3 efflux regulators; inhibition, % at 9.4 µM; 0.32% of 310,000 active; AID 504621;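 active = every replicate shows inhibition above about 80%, whatever the replicate mean, limit read from the data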;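 note: 0% = DMSO neutral controls and 100% = 20 µM radicicol positive controls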
# Arrestin-AP2 inh = blocks beta-arrestin peptide binding to AP2 adaptin | FITC-arrestin peptide / GST-AP2 beads, flow cytometry; AP2 beta2 appendage carries R879A mutation | inhibition, % at 10 µM | 0.31% of 340,000 active;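 active = inhibition above a set limit, near 3 SD of compounds lacking own fluorescence, cut at about 54% in these data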;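 note: plate controls were DMSO wells for no effect and 5 µM unlabelled arrestin peptide for full effect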
#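 Test system: GST-tagged AP2 beta2-adaptin appendage (R879A) on 4 µm glutathione beads; also added: fluorescein-tagged arrestin peptide at 50 nM final; timing: 12 min plus 1 h, RT; signal: flow cytometry, FL1 (488/535 nm); read-out: percent drop in bead-associated FITC signal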
# * marks the source's active call; other numbers are inactive results; x = not tested or not shown; ! = not active in a repeat; [ ] = remark or other dose. In the library only some 2.3% were active in any assay of this set; here they are far more common.
SMILES,Glyco luc inh,Env fusion inh,Rtt109 HAT inh,PAX8 inh HTS,PfHsp90 set2,Arrestin-AP2 inh
COCCNC(=O)C[C@H]1C[C@H]2c3cc(NC(=O)Nc4ccc(C(F)(F)F)cc4)ccc3O[C@H]2[C@H](CO)O1,x,14[16.7 µM],x,6,x,x
COc1ccc(N2C(S)=C(C#N)C(=O)NC2c2ccc(OC)c(OC)c2)cc1 (centres undefined),1,4,110*,-8,-8,0
C[C@@H]1CN([C@H](C)CO)C(=O)Cc2cc(NS(=O)(=O)c3ccc(F)cc3)ccc2O[C@H]1CN(C)Cc1ccc(Cl)c(Cl)c1,x,-12[16.7 µM],x,3,x,x
CC1CCN(C(=O)c2[nH]cnc2C(=O)N[C@H](C)c2ccccc2)CC1,-1,23,6,-12,-20,24
Oc1cc(NCc2ccc(F)cc2)cc2cccnc12,16,50,-5,73*,17,-6
COc1ccc2cc3cc(C(=O)NCCc4ccc(OC)c(OC)c4)oc3nc2c1,0,68*,-4,x,-5,2
CN1C(=O)c2cc(NC(=O)c3ccccc3)ccc2OC[C@H]2O[C@H](CC(=O)NC3CCCC3)CC[C@@H]21,x,x,x,-13,x,x
COc1ccc(CCNC(=O)COC(=O)c2cccs2)cc1,3,-9,-4,83*,x,0
Cc1cc(C)c(S(=O)(=O)N2CCC(C(=O)NCc3ccncc3)CC2)c(C)c1,1,-5,-11,11,-7,0
Cc1noc(C)c1NC(=O)N(C)C[C@H]1OCCCC[C@@H](C)Oc2ccc(NS(=O)(=O)c3cn(C)cn3)cc2C(=O)N([C@@H](C)CO)C[C@@H]1C,x,6[16.7 µM],x,-11,x,x
Cc1ccc(S(=O)(=O)N(C)C[C@H]2Oc3c(NC(=O)Nc4ccc(F)cc4)cccc3C(=O)N([C@@H](C)CO)C[C@H]2C)cc1,x,25[16.7 µM],x,78*,x,x
CCSc1nsc(NC(=O)Nc2cccc(F)c2)n1,-16,20,1,90*,-5,-5
O=C(C[C@H]1CC[C@H]2[C@@H](COC[C@@H](O)CN2Cc2nccs2)O1)NCc1ccc(F)cc1,x,4[16.7 µM],x,-6,x,x
CCOc1ccc(C(=O)NCC(=O)OCc2c(C)noc2C)cc1,-3,x,6,73*,-16,-1
Cn1c(=O)n(C)c2cc([N+](=O)[O-])c(N3CCN(C(=O)c4ccccc4)CC3)cc21,3,55*,1,x,-4,-1
C[C@@H]1CN([C@@H](C)CO)C(=O)c2c(c3ccccc3n2C)-c2ccccc2CO[C@@H]1CN(C)S(=O)(=O)c1ccc(C(F)(F)F)cc1,x,x,x,97*,x,x
O=C1[C@H]2[C@@H](c3ccc(F)cc3)N3C(=O)N(c4ccccc4)C(=O)[C@@]3(Cc3ccccc3)[C@H]2C(=O)N1C1CCCCC1,15,107*,15,18,-3,5
O=C(NNC1=Nc2ccccc2SC1)c1ccc(Cl)cc1,12,61*,14,19,-19,-6
CCOC(=O)c1c(NC(=O)C2CCCN2S(=O)(=O)c2cccc3nsnc23)sc(C)c1C (centres undefined),-4,64*,4,-16,-6,36
O=C(Nc1ccc(F)cc1)c1nc(S(=O)(=O)Cc2ccccc2)ncc1Cl,-10,10,-3,104*,96*,45
O=C1c2c(O)ccc(O)c2C(=O)c2c(NCCNCCO)ccc(NCCNCCO)c21,-20,58*,4,106*!,7,28
C[C@H](CO)N1C[C@H](C)[C@H](CN(C)S(=O)(=O)c2ccc(Cl)cc2)OCCCC[C@H](C)Oc2ccc(NS(=O)(=O)c3ccc(Cl)cc3)cc2C1=O,x,-123[16.7 µM],x,81*,x,x
CCN(C[C@H]1N[C@@](Cc2ccccc2)(C(=O)OC)[C@H]2C(=O)N(Cc3ccccc3)C(=O)[C@@H]12)S(=O)(=O)c1ccc(C(F)(F)F)cc1,-9,49,3,17,-9,1
CCOC(=O)C1=C(COC(=O)CNC(=O)c2cccc(C)c2)NC(=O)NC1C (centres undefined),0,3,3,1,x,2
Cn1cc(C(CC(=O)O)C(=O)O)c2ccccc21 (centres undefined),-1,x,-3,x,1,2
SMILES,Glyco luc inh,Env fusion inh,Rtt109 HAT inh,PAX8 inh HTS,PfHsp90 set2,Arrestin-AP2 inh
O=C(CCN1CCCCC1)N[C@@H]1CC[C@H](CCNS(=O)(=O)c2ccc(Cl)cc2)O[C@H]1CO,x,4[16.7 µM],x,-1,x,x
Cc1ccc(C(=O)c2c(C)oc3c2C(=O)C(=O)c2ccccc2-3)cc1,-20,x,-10,x,x,2
CC(=O)Nc1ccc2c(c1)Cc1cc(N3C(=O)C=CC3=O)ccc1-2,-2,-18,0,36,116*,-2
C[C@H]1CCCCO[C@H](CN(C)C(=O)NC2CCCCC2)[C@@H](C)CN([C@@H](C)CO)C(=O)c2cc(NC(=O)NC3CCCCC3)ccc2O1,x,5[16.7 µM],x,66*,x,x
Cc1ccc(S(=O)(=O)Nc2ccc3c(c2)C(=O)N(C)[C@H]2CC[C@@H](CC(=O)O)O[C@H]2CO3)cc1,x,-17[16.7 µM],x,0,x,x
Cc1ccc(NC(=S)NCC23C=CC(O2)C2C(=O)N(c4ccc(C)cc4)C(=O)C23)cc1 (centres undefined),0,24,1,-17,107*,-3
Cc1ccc(S(=O)(=O)Nc2ccc3c(c2)CC(=O)N([C@H](C)CO)C[C@H](C)[C@H](CN(C)C(=O)Nc2ccc(C(F)(F)F)cc2)O3)cc1,x,6[16.7 µM],x,15,x,x
CC[C@@H](CC1CCCCC1)C(=O)N(Cc1ccccc1)c1ccccc1,-5,60*,0,14,-11,-3
COc1ccc(S(=O)(=O)Nc2ccc3c(c2)n(C)c(=O)n3C)cc1C,31*,-33,-10,6,23,12
O=C1CC(N2CCC(c3nc4ccccc4o3)CC2)C(=O)N1c1ccc(Cl)c(C(F)(F)F)c1 (centres undefined),4,20,0,x,104*,-2
CCOC(=O)c1cc2c(C)n(-c3ccc(OCC)cc3)c(C)c2ccc1=O,-3,61*,7,x,15,18
Cc1ccc(S(=O)(=O)Nc2ccc(NC(=O)Nc3cccc(C(F)(F)F)c3)cc2)cc1,-11,20,0,46,21,6
CN(Cc1nccn1C)C(=O)c1cc(COc2ccc3ncccc3c2)on1,-1,12,-1,-7,6,-12
Brc1ccc2c(c1)C(C1=NCCN1)c1ccccc1CS2 (centres undefined),2,62*,-1,11,-8,-7
CC(C)(C)c1ccc(NC(=O)COC(=O)c2ccc([N+](=O)[O-])s2)cc1,2,5,-19,-3,109*,10
CC(C)NC(=O)Nc1ccc2c(c1)C(=O)N([C@H](C)CO)C[C@H](C)[C@H](CN(C)Cc1ccc(Cl)c(Cl)c1)OCCCC[C@H](C)O2,x,6[16.7 µM],x,18,x,x
O=C(Nc1ccccc1F)N[C@@H]1CC[C@H](CCNS(=O)(=O)c2ccc(Cl)cc2)O[C@H]1CO,x,0[16.7 µM],x,5,x,x
C[C@@H]1CN([C@@H](C)CO)S(=O)(=O)c2ccc(-c3ccc(C(=O)N(C)C)cc3)cc2O[C@@H]1CN(C)C(=O)C1CC1,x,10[16.7 µM],x,x,x,x

# Bioassay records (PubChem BioAssay)
